Key:
Trypanosoma brucei = test: In vitro antiparasitic activity against Trypanosoma brucei was tested by sigmoidal regression analysis; format: functional; settings: read-out: ED50 (the source's name)
Outline: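 T. b. brucei S427 bloodstream trypomastigotes at 2 × 10⁵/mL in HMI-18 medium, in triplicate, with a 3-fold dilution series starting at 30 µM. Incubated 3 days at 37 °C in 5% CO₂. Pentamidine served as positive control. Viability read by tetrazolium colorimetric assay on day 3. ED50 by sigmoidal regression.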

Trypanosoma cruzi = test: In vitro antiparasitic activity against Trypanosoma cruzi was tested by sigmoidal regression analysis; format: functional; settings: read-out: ED50 (the source's name)
Outline: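 Mouse peritoneal macrophages (female CD1, starch-elicited, harvested 24 h) infected with L. donovani amastigotes (strain MHOM/ET/67/L82, hamster spleen) or T. cruzi Y-strain trypomastigotes (5:1, from MDCK overlay). Infected cells exposed to a 3-fold dilution series in quadruplicate for 5 days (L. donovani) or 3 days (T. cruzi). Giemsa-stained slides scored for % macrophages cleared of amastigotes versus untreated cultures. ED50 by sigmoidal regression.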

Trypanothione reductase = Trypanothione reductase (Trypanosoma cruzi, UniProt P28593); test: Inhibitory activity against Trypanosoma cruzi trypanothione disulfide reductase, assay in presence of 57 uM T(S)2.
Chain of Trypanothione reductase (P28593 whole entry): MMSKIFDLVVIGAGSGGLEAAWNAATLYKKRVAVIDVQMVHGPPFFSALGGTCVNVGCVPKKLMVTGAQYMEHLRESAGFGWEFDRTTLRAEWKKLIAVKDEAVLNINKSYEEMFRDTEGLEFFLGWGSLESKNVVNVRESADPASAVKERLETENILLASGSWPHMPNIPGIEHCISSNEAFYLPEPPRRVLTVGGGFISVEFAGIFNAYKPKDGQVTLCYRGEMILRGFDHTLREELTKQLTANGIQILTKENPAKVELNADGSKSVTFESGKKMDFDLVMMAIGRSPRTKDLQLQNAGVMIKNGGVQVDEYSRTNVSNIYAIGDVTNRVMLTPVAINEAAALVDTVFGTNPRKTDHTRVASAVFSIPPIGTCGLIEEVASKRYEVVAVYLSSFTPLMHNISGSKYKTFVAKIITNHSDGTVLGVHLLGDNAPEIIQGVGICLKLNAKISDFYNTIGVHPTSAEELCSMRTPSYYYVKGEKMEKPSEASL
Outline: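 Assay contained 250 µM NADPH, 57 µM T(S)₂, inhibitor at 0.3–50 µM and 1% DMSO final. Started with enzyme; NADPH loss followed at 340 nm. IC50 in duplicate.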

Compound	EC50 (Trypanosoma brucei)	EC50 (Trypanosoma cruzi)	IC50 (Trypanothione reductase)
CC1=C(CCCCC(=O)O)C(=O)c2ccccc2C1=O	> 110 µM	44 µM	> 50 µM
CC1=C(CCCCCC(=O)O)C(=O)c2ccccc2C1=O	5.3 µM	17 µM	> 50 µM
CC1=C(CCCCC(=O)O)C(=O)c2c(O)cccc2C1=O	> 10 µM	42 µM	> 50 µM
CC1=C(CCCCCC(=O)O)C(=O)c2c(O)cccc2C1=O	> 3.3 µM	32 µM	> 50 µM
CC1=C(CCCNC(=O)OC(C)(C)C)C(=O)c2c(O)cccc2C1=O	0.6 µM	3.7 µM	> 25 µM
O=C(O)CCCCCC1=C(CCCCCC(=O)O)C(=O)c2ccccc2C1=O	48 µM	> 74 µM	> 50 µM
CC1=C(CCCCC(=O)NCCCN2CCN(CCCNC(=O)CCCCC3=C(C)C(=O)c4cccc(O)c4C3=O)CC2)C(=O)c2c(O)cccc2C1=O	> 1.3 µM	17.2 µM	2.5 µM
CC1=C(CCC(=O)NCCCCNCCCNC(=O)CCC2=C(C)C(=O)c3ccccc3C2=O)C(=O)c2ccccc2C1=O	4.9 µM	13 µM	2.7 µM
CN1CCN(CCCNC(=O)CCC2=C(CCC(=O)NCCCN3CCN(C)CC3)C(=O)c3c(O)cccc3C2=O)CC1	21.5 µM	> 50 µM	> 50 µM
O=C(O)CCCCC1=C(CCCCC(=O)O)C(=O)c2c(O)cccc2C1=O	> 80 µM	80 µM	> 50 µM
CC1=C(CCCC(=O)NCCCCNCCCNC(=O)CCCC2=C(C)C(=O)c3cccc(O)c3C2=O)C(=O)c2c(O)cccc2C1=O	> 4.5 µM	46 µM	2.3 µM
CC1=C(CCC(=O)O)C(=O)c2c(O)cccc2C1=O	> 11 µM	46 µM	> 50 µM
CN1CCN(C(=O)CCCC2=C(CCCC(=O)N3CCN(C)CC3)C(=O)c3c(O)cccc3C2=O)CC1	31.4 µM	> 48 µM	17.5 µM
CC1=C(NCCCC/N=C2/C(=O)c3ccccc3C(O)=C2C)C(=O)c2ccccc2C1=O	> 12.5 µM	> 12.5 µM	> 57 µM
CN(C)CCCN1CCN(CC2=C(N3CCN(CCCN(C)C)CC3)C(=O)c3ccccc3C2=O)CC1	> 12.5 µM	> 12.5 µM	> 57 µM
CC1=C(CCC(=O)N2CCN(C)CC2)C(=O)c2c(O)cccc2C1=O	52 µM	> 88 µM	50 µM
CC1=C(NCCCN2CCN(CCCN)CC2)C(=O)c2ccccc2C1=O	–	> 12.5 µM	6 µM
CC1=C(CCCCC(=O)NCCCCNCCCNC(=O)CCCCC2=C(C)C(=O)c3cccc(O)c3C2=O)C(=O)c2c(O)cccc2C1=O	> 1.5 µM	4 µM	1.7 µM
CC1=C(CCCCCNC(=O)OC(C)(C)C)C(=O)c2c(O)cccc2C1=O	2.5 µM	13.3 µM	> 25 µM
CC1=C(CCCC(=O)NCCCNCCCNC(=O)CCCC2=C(C)C(=O)c3cccc(O)c3C2=O)C(=O)c2c(O)cccc2C1=O	> 4.6 µM	47 µM	2 µM

Compound	EC50 (Trypanosoma brucei)	EC50 (Trypanosoma cruzi)	IC50 (Trypanothione reductase)
CC1=C(O)c2ccccc2C(=O)/C1=N\CCCN1CCN(C)CC1	> 12.5 µM	> 6.2 µM	> 57 µM
CC1=C(CCCCCC(=O)NCCCCNCCCNC(=O)CCCCCC2=C(C)C(=O)c3cccc(O)c3C2=O)C(=O)c2c(O)cccc2C1=O	0.3 µM	24.4 µM	1.6 µM
CC1=C(CCCCCC(=O)NCCCN2CCN(CCCNC(=O)CCCCCC3=C(C)C(=O)c4cccc(O)c4C3=O)CC2)C(=O)c2c(O)cccc2C1=O	> 1.3 µM	11.4 µM	1.6 µM
CC1=C(CCCC(=O)O)C(=O)c2c(O)cccc2C1=O	78 µM	> 109 µM	> 50 µM
CC1=C(CCCC(=O)NCCCN2CCN(C)CC2)C(=O)c2c(O)cccc2C1=O	23 µM	50 µM	32 µM
CC1=C(CCCCNC(=O)OC(C)(C)C)C(=O)c2c(O)cccc2C1=O	1.4 µM	7 µM	> 25 µM
CC1=C(CCCC(=O)N2CCN(C)CC2)C(=O)c2ccccc2C1=O	9.1 µM	27 µM	–
CC1=C(CCCCCNC(=O)OC(C)(C)C)C(=O)c2ccccc2C1=O	2.7 µM	4.3 µM	> 50 µM
CC1=C(CCCCC(=O)NCCCCNCCCNC(=O)CCCCC2=C(C)C(=O)c3ccccc3C2=O)C(=O)c2ccccc2C1=O	4.4 µM	9 µM	1.4 µM
CC1=C(CCCCC(=O)NCCCNCCCNC(=O)CCCCC2=C(C)C(=O)c3ccccc3C2=O)C(=O)c2ccccc2C1=O	15.3 µM	45 µM	18.7 µM
O=C(O)CCCC1=C(CCCC(=O)O)C(=O)c2c(O)cccc2C1=O	61 µM	> 87 µM	> 50 µM
CC1=C(CCC(=O)O)C(=O)c2ccccc2C1=O	> 30 µM	> 30 µM	> 50 µM
CN1CCN(CCCNC(=O)CCCCC2=C(CCCCC(=O)NCCCN3CCN(C)CC3)C(=O)c3c(O)cccc3C2=O)CC1	> 15 µM	> 46 µM	6.2 µM
CC1=C(NCCCNCCCN)C(=O)c2ccccc2C1=O	> 12.5 µM	> 12.5 µM	12 µM
CC1=C(CCNC(=O)OC(C)(C)C)C(=O)c2ccccc2C1=O	0.9 µM	9.5 µM	> 50 µM
CC1=C(CCCNC(=O)OC(C)(C)C)C(=O)c2ccccc2C1=O	> 3 µM	13.8 µM	> 50 µM
CC1=C(CCCCNC(=O)OC(C)(C)C)C(=O)c2ccccc2C1=O	> 3 µM	10.4 µM	> 25 µM
CC1=C(CCCC(=O)N2CCN(C)CC2)C(=O)c2c(O)cccc2C1=O	52 µM	> 84 µM	42 µM
O=C(O)CCC1=C(CCC(=O)O)C(=O)c2c(O)cccc2C1=O	59 µM	> 94 µM	> 50 µM
CC1=C(CCC(=O)NCCCNCCCNC(=O)CCC2=C(C)C(=O)c3cccc(O)c3C2=O)C(=O)c2c(O)cccc2C1=O	1.7 µM	13 µM	1.9 µM

Compound	EC50 (Trypanosoma brucei)	EC50 (Trypanosoma cruzi)	IC50 (Trypanothione reductase)
CC1=C(CCCCCC(=O)NCCCNCCCNC(=O)CCCCCC2=C(C)C(=O)c3ccccc3C2=O)C(=O)c2ccccc2C1=O	> 1.5 µM	12.5 µM	2.5 µM
CC1=C(CCCC(=O)NCCCN2CCN(CCCNC(=O)CCCC3=C(C)C(=O)c4cccc(O)c4C3=O)CC2)C(=O)c2c(O)cccc2C1=O	3.4 µM	28 µM	2.3 µM
CC1=C(N2CCN(CCCN(C)C)CC2)C(=O)c2ccccc2C1=O	> 12.5 µM	> 12.5 µM	> 57 µM
CC1=C(CCCC(=O)NCCCCNCCCNC(=O)CCCC2=C(C)C(=O)c3ccccc3C2=O)C(=O)c2ccccc2C1=O	26.6 µM	> 48 µM	4 µM
CC1=C(CCNC(=O)OC(C)(C)C)C(=O)c2c(O)cccc2C1=O	0.6 µM	3.5 µM	> 25 µM
CC1=C(CCC(=O)NCCCNCCCNC(=O)CCC2=C(C)C(=O)c3ccccc3C2=O)C(=O)c2ccccc2C1=O	4.5 µM	47 µM	5 µM
CC1=C(CCCCCC(=O)NCCCNCCCNC(=O)CCCCCC2=C(C)C(=O)c3cccc(O)c3C2=O)C(=O)c2c(O)cccc2C1=O	> 1.4 µM	3 µM	2 µM
CC1=C(CCC(=O)NCCCCNCCCNC(=O)CCC2=C(C)C(=O)c3cccc(O)c3C2=O)C(=O)c2c(O)cccc2C1=O	13.8 µM	46 µM	2.9 µM
CC1=C(CCCC(=O)O)C(=O)c2ccccc2C1=O	–	–	> 50 µM
CC1=C(CCCCCC(=O)NCCCN2CCN(CCCNC(=O)CCCCCC3=C(C)C(=O)c4ccccc4C3=O)CC2)C(=O)c2ccccc2C1=O	5.7 µM	11 µM	3.1 µM
CN1CCN(C(=O)CCC2=C(CCC(=O)N3CCN(C)CC3)C(=O)c3c(O)cccc3C2=O)CC1	22.2 µM	> 62 µM	> 50 µM
CC1=C(CCCCCC(=O)NCCCCNCCCNC(=O)CCCCCC2=C(C)C(=O)c3ccccc3C2=O)C(=O)c2ccccc2C1=O	2.6 µM	4 µM	1.7 µM
CC1=C(CCCC(=O)NCCCN2CCN(CCCNC(=O)CCCC3=C(C)C(=O)c4ccccc4C3=O)CC2)C(=O)c2ccccc2C1=O	13.7 µM	13 µM	4.5 µM
CC1=C(CCCCC(=O)NCCCN2CCN(CCCNC(=O)CCCCC3=C(C)C(=O)c4ccccc4C3=O)CC2)C(=O)c2ccccc2C1=O	7.3 µM	26 µM	1.12 µM
CC1=C(CCC(=O)NCCCN2CCN(CCCNC(=O)CCC3=C(C)C(=O)c4ccccc4C3=O)CC2)C(=O)c2ccccc2C1=O	3.2 µM	40 µM	3.7 µM
CC1=C(CCC(=O)N2CCN(C)CC2)C(=O)c2ccccc2C1=O	9.5 µM	70 µM	> 50 µM
CC1=C(CCCCC(=O)NCCCNCCCNC(=O)CCCCC2=C(C)C(=O)c3cccc(O)c3C2=O)C(=O)c2c(O)cccc2C1=O	1.1 µM	4.3 µM	0.45 µM
CC1=C(NCCCCN)C(=O)c2c(O)cccc2C1=O	> 12.5 µM	> 12.5 µM	> 57 µM
CC1=C(CCCC(=O)NCCCN2CCN(C)CC2)C(=O)c2ccccc2C1=O	46 µM	> 76 µM	44 µM
